The text below walks through data of ChEMBL document CHEMBL2412990, “Synthesis and pharmacological evaluation of new N-phenylpiperazine derivatives designed as homologues of the antipsychotic lead compound LASSBio-579” (Eur J Med Chem, 2013).

Test [1] addresses T1, 5-hydroxytryptamine receptor 1A (Rattus norvegicus) (UniProt P19327).
T1 sequence (whole entry): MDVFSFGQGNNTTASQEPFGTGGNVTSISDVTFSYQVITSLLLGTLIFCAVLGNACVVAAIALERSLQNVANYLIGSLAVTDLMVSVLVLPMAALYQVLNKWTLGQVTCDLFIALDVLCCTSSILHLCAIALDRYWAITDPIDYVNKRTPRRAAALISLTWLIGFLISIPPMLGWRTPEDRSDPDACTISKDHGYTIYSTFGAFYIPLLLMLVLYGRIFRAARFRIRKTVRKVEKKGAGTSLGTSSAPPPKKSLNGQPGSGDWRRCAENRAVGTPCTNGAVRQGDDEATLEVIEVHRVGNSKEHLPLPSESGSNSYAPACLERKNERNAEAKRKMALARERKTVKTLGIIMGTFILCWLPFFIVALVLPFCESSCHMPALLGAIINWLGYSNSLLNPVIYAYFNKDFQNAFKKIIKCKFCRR
Briefly: Antagonist activity at 5HT1A receptor in rat brain hippocampal membranes assessed as inhibition of [3H]-8-OH-DPAT binding to receptor after 15 mins by competition assay in presence of GTP. In kind it is cell membranes.

Test [2] addresses T1, 5-hydroxytryptamine receptor 1A (Rattus norvegicus). In words: Antagonist activity at 5HT1A receptor in rat brain hippocampal membranes assessed as inhibition of [3H]-8-OH-DPAT binding to receptor after 15 mins by competition assay in absence of GTP. Type of test: cell membranes. The method, boiled down: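 Hippocampal membranes, 40 µg protein, incubated with 1 nM [3H]-8-OH-DPAT at 37 °C for 15 min under yellow light. Buffer was 50 mM Tris-HCl pH 7.4 with 1 mM CaCl2, 1 mM MnCl2 and pargyline. Non-specific binding was defined with 5-HT. Filters were soaked in 0.5% polyethyleneimine. IC50 came from nonlinear regression fitted with one or two sites. Ki by Cheng-Prusoff, using Kd from saturation experiments.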

Test [3] concerns the target 5-hydroxytryptamine receptor 2A (Rattus norvegicus) (UniProt P14842). In words: Antagonist activity at 5HT2A receptor in rat brain cortical membranes assessed as inhibition of [3H]-ketanserin binding to receptor after 15 mins by competition assay in presence of GTP. In kind it is cell membranes. In a few lines:
(§1)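 Rat cortical membranes, 150 µg protein, with 1 nM [3H]-ketanserin and 100 nM prazosin in 50 mM Tris-HCl pH 7.4, 37 °C, 15 min. Non-specific binding was defined with ketanserin. For the GTP shift, paired competition curves were run without and with guanylyl nucleotide (0.1 mM Gpp(NH)p or 1 mM GTP).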

Test [4] has the same target. Briefly: Antagonist activity at 5HT2A receptor in rat brain cortical membranes assessed as inhibition of [3H]-ketanserin binding to receptor after 15 mins by competition assay in absence of GTP. Type of test: cell membranes. The method, boiled down:
as §1

Test [5] relates to Mus musculus. In words: Antipsychotic activity in CF1 mouse assessed as prevention of apomorphine-induced climbing behaviour at 15 mg/kg, po administered 30 mins prior apomorphine challenge measured 5 to 30 mins post challenge. Type of test: functional, organism-based. Further details: dose 15 mg/kg. The method, boiled down: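 Male CF1 mice (25-35 g), given the drug orally (10 ml/kg, fasted 2 h) and then kept in metal-bar cages for 30 min. Apomorphine 4 mg/kg was then given s.c. Climbing was scored 0-4 for 1 min at 5, 10, 15, 20, 25 and 30 min, and the scores were summed per animal as a climbing index. n = 8-9. One-way ANOVA with Student-Newman-Keuls post hoc test.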

Test [6] relates to Mus musculus. In words: Antipsychotic activity in CF1 mouse assessed as prevention of ketamine-induced hyperlocomotion at 1 mg/kg, po administered 30 mins prior ketamine challenge measured for 20 mins post challenge. Type of test: functional, organism-based. Further details: dose 1 mg/kg. In a few lines:
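Male CF1 mice, dosed orally (10 ml/kg, fasted 2 h) and placed at the centre of the apparatus in a dimly lit room. Ketamine 10 mg/kg was given s.c. 30 min later. A blinded observer counted square crossings over 20 min. n = 7-8. One-way ANOVA with Student-Newman-Keuls post hoc test.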

The subject of test [7] is Mus musculus. Briefly: Antipsychotic activity in CF1 mouse assessed as prevention of ketamine-induced hyperlocomotion at 0.01 mg/kg, po administered 30 mins prior ketamine challenge measured for 20 mins post challenge. In kind it is functional, organism-based. Further details: dose 0.01 mg/kg. In a few lines: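 Mice were pretreated (reference drug orally after 2 h fast; test compound i.p.) and placed in the arena centre. Ketamine 10 mg/kg s.c. was given 30 min later. A blinded observer counted total square crossings over 20 min in a dimly lit room. n = 7–8. Analysed by one-way ANOVA with Newman-Keuls post hoc test.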

Test [8] deals with Mus musculus. Briefly: Antipsychotic activity in CF1 mouse assessed as prevention of apomorphine-induced climbing behaviour at 0.5 mg/kg, po administered 30 mins prior apomorphine challenge measured 5 to 30 mins post challenge. In kind it is functional, organism-based. Further details: dose 0.5 mg/kg. The method, boiled down:
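Reference drug given orally to mice fasted 2 h. Apomorphine 4 mg/kg s.c. was given 30 min later. Climbing was scored 0–4 at 5-min intervals up to 30 min and summed as the climbing index. n = 8–9. Analysed by one-way ANOVA with Newman-Keuls post hoc test.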

The source made the active and inactive calls. The rule behind the calls is not given here.

Sequence of 5-hydroxytryptamine receptor 2A (Rattus norvegicus) (P14842 whole entry): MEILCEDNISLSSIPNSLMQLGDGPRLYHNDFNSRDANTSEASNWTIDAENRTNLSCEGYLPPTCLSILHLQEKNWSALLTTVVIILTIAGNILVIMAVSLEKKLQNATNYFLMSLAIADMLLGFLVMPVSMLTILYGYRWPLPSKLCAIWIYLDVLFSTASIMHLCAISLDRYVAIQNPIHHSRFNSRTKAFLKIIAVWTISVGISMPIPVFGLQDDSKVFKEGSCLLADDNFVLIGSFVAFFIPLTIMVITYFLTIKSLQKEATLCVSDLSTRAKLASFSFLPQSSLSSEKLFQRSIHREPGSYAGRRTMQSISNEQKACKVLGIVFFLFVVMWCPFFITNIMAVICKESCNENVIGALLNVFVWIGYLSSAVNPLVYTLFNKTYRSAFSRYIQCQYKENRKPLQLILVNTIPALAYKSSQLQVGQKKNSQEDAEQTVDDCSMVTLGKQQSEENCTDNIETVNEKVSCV

`COc1ccccc1N1CCN(CCN(C(=O)c2ccc(F)cc2)c2ccccn2)CC1`: the inhibition result in test [1] and in test [2] was “Active” each time.

As to `O=C(c1ccc(F)cc1)C1CCN(CCn2c(=O)[nH]c3ccccc3c2=O)CC1`, the inhibition entry in test [3] and in test [4] was “Active” in each case.

In the case of `CN1CCN(C2=Nc3cc(Cl)ccc3Nc3ccccc32)CC1`, the result in the test with Mus musculus [5] and with Mus musculus [6] was Active.

`O=C(CCCN1CCC(O)(c2ccc(Cl)cc2)CC1)c1ccc(F)cc1`: the outcome in the test on Mus musculus [7] was inactive. Also, in the test with Mus musculus [8], the result was Active.
